Experimental data published in publication PMC6579116 (Macromolecular bioscience, 2019).

What was measured:
[1] = system: atherosclerosis in LDLR KO mice fed high fat diet; assay: Atherosclerosis treatment study; type: in vivo, mouse; conditions: both sexes; IV twice per week for 8 weeks
Method in brief: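 LDLR KO mice on high-fat diet (20% fat, 0.2% cholesterol, 34% sucrose) from 4 weeks of age. After 14 weeks on diet, IV injection under isoflurane (dorsal penile vein, males; retro-orbital, females) twice weekly for 8 weeks. […] Controls: PBS, scrambled PA. Aortic root sections stained with Oil Red O; plaque area/total root area. n=8–10 mice/group; ANOVA with post-hoc t-test.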

[2] = Treatment study serum chemistry; type: in vivo, mouse; conditions: for Creatine: 6 mg/kg
[3] = TEM analysis of nanofiber formation, diameter and length; type: physicochemical; conditions: 1 mM in PBS, 30 measurements from three images; for Length, Average / Length, Median: ImageJ
Method in brief: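 Nanofiber diameter and length were measured by hand on TEM images in ImageJ; overlapping fibers ruled out automated tracing.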

[4] = male LDLR KO mice, IV twice per week for 8 weeks

| Compound | reversal of atherosclerosis from baseline levels [1] | liver toxicity: aspartate aminotransferase (AST) in the blood in comparison to PBS, male mice ([2]; mouse, in vivo, iv) | liver toxicity: aspartate aminotransferase (AST) in the blood in comparison to PBS, male mice [2, 4] | Creatine ([2]; mouse, in vivo, iv) | Diameter, Max. [3] [nm] | Diameter, Min. [3] [nm] | Length, Max. [3] [nm] | Length, Min. [3] [nm] | Length, Average [3] [nm] | Length, Median [3] [nm] |
| --- | --- | --- | --- | --- | --- | --- | --- | --- | --- | --- |
| O=C(O)Cc1cccc(OCCCN(Cc2cccc(C(F)(F)F)c2Cl)CC(c2ccccc2)c2ccccc2)c1 [LXR, GW3965, reference compound] | approximately 5% | significantly elevated levels |  |  |  |  |  |  |  |  |
| C16-V2A2E2-C-DWFAKDYFKKAFVEEFAK-NH2 [Scr PA] |  |  | significantly elevated levels | 0(0–0.1) 0(0–0.1) 0(0–0.1) U/L | 18.3 | 8.8 | 1472.9 | 30.0 | 403.8 | 257.6 |
| C16-V2A2E2-G-DWFKAFYDKVAEKFKEAF-NH2 [ApoA1 PA] |  |  | Neither ApoA1-LXR PAs nor ApoA1 PAs increased AST levels | 0(0–0.1) 0(0–0.1) 0(0–0.1) U/L | 14.4 | 6.2 | 2183.3 | 39.4 | 626.9 | 615.9 |
